Laboratory results from ChEMBL document CHEMBL1126707, “Tetrapeptide tachykinin antagonists: synthesis and modulation of the physicochemical and pharmacological properties of a new series of partially cyclic analogs” (J Med Chem, 1993).
pIC50: −log10 of the molar value. Values after ≈ are worked out from the molar mass of the structure shown.

Columns and labels:
[1] = Solubility was evaluated; assay type: physicochemical
[2] = biological target: T1, Substance-K receptor (Rattus norvegicus, UniProt P16610); experiment: Tested for binding affinity against rat NK-2 receptor transfected on CHO cells using [125I]-His] NKA as radioligand; assay type: cell-based
T1 sequence (P16610 whole entry): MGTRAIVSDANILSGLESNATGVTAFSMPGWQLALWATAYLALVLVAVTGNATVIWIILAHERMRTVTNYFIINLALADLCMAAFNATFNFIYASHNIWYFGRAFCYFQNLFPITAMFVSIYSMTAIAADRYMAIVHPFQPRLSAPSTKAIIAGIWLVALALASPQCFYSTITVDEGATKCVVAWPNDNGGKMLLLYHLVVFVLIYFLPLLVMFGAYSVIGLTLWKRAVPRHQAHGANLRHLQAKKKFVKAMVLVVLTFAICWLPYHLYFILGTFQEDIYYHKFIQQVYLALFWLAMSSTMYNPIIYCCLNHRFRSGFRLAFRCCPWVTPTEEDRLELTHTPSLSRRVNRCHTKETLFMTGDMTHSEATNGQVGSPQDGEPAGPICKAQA

[3] = system: Mus musculus; experiment: Tested for antinociceptive activity against mouse hotplate test for 60 min after oral administration of 40 mg/kg (P*<0.05); assay type: functional
Summary of the method: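 Male CD1 mice (25-30 g) on a 55 ± 0.2 °C plate; forepaw-licking latency measured 60 min after oral 40 mg/kg given in water (soluble) or 0.2% hydroxypropylcellulose (insoluble); % increase of reaction time versus vehicle controls; groups of 12 animals; Dunnett t-test.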

[4] = system: Mus musculus; experiment: Tested for antinociceptive activity against mouse hotplate test for 10 min after intravenous injection at 0.5 […] (P*<0.01); assay type: functional
[5] = biological target: T2, Substance-K receptor (Homo sapiens, UniProt P21452); experiment: Tested for binding affinity against human NK-2 receptor transfected on CHO cells using [125I]-His] NKA as radioligand; assay type: cell-based
T2 sequence (P21452 whole entry): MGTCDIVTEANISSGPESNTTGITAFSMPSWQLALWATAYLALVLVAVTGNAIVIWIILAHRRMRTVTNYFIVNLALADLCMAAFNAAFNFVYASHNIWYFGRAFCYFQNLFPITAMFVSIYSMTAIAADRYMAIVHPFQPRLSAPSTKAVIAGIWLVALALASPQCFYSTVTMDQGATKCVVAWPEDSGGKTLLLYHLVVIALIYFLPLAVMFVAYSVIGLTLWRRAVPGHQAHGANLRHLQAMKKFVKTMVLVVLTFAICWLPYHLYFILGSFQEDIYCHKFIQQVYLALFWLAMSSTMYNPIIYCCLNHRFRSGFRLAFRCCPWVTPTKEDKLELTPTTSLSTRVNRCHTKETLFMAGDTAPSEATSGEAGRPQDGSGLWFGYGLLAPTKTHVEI

[6] = species on record: Rattus norvegicus; experiment: Tested for its ability to promote degranulation of rat peritoneal mast cells at 0.1 mM or lower; No degranulation; assay type: functional, cell-based
Summary of the method: (§1)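 Peritoneal mast cells lavaged from male Sprague-Dawley rats (350-400 g), buffer pH 6.8, 2 × 10^4 cells/mL, preincubated 10 min at 37 °C, then exposed to compound (10^-7 to 10^-4 M, in water or DMSO) 10 min at 37 °C; iced, centrifuged; histamine in supernatant and pellet measured fluorimetrically with o-phthalaldehyde, as % of total.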

[7] = biological target: T3, Neuromedin-K receptor (Rattus norvegicus, UniProt P16177); experiment: Tested for antagonist activity against NK-3 receptor in rat portal vein by using Neurokinin B as agonist; assay type: functional; settings: read-out: pA2 (converted)
T3 sequence (P16177 whole entry): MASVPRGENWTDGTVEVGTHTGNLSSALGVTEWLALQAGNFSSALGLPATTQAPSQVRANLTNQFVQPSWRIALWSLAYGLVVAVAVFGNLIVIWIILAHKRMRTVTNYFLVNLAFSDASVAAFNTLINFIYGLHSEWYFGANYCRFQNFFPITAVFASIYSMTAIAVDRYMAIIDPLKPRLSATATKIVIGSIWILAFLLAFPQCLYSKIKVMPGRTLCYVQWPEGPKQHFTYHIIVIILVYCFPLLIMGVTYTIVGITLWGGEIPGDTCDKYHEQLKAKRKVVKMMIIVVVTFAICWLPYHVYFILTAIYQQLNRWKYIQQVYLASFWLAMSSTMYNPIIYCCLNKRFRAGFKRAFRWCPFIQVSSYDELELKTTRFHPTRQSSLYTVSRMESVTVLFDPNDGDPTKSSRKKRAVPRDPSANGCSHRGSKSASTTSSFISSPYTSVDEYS
Summary of the method: (§2)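 Isolated-organ contractile bioassays: SP on rabbit vena cava (NK-1), neurokinin A on rabbit pulmonary artery (NK-2), neurokinin B on rat portal vein (NK-3); antagonist apparent affinity expressed as pA2 by Schild plot.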

[8] = biological target: T4, Substance-K receptor (Oryctolagus cuniculus, UniProt P79218); experiment: Tested for antagonist activity against NK-2 receptor in rabbit pulmonary artery by using Neurokinin A as agonist; assay type: functional; settings: read-out: pA2 (converted); summary of the method: as §2
T4 sequence (P79218 whole entry): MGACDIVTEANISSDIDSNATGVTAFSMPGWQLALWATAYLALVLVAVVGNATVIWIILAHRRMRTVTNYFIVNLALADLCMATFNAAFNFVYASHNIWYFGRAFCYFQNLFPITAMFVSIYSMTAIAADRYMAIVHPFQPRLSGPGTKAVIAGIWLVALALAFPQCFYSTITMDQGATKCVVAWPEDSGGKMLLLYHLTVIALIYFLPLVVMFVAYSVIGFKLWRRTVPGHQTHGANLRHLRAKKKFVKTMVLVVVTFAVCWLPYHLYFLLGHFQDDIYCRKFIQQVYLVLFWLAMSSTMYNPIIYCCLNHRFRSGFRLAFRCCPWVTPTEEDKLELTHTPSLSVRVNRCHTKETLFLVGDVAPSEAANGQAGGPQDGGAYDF

[9] = biological target: Substance-P receptor (Oryctolagus cuniculus); experiment: Tested for antagonist activity against NK1 receptor in rabbit vena cava by using substance P (SP) as agonist; settings: read-out: pA2 (converted)
[10] = biological target: T1, Substance-K receptor; experiment: Tested for binding affinity against rat NK-2 receptor
[11] = biological target: Substance-P receptor (Homo sapiens, UniProt P25103); experiment: Tested for binding affinity against human NK-1 receptor
[12] = biological target: T2, Substance-K receptor; experiment: Tested for binding affinity against human NK-2 receptor
[13] = biological target: Substance-P receptor (Rattus norvegicus, UniProt P14600); experiment: Tested for binding affinity against rat NK-1 receptor
[14] = system: Mus musculus; experiment: Tested for antinociceptive activity against mouse hotplate test for 10 min after intravenous injection at 0.5 […] (P*<0.05); assay type: functional
[15] = species on record: Rattus norvegicus; experiment: Tested for its ability to promote degranulation of rat peritoneal mast cells; assay type: functional, cell-based; summary of the method: as §1

Substance-P receptor (Homo sapiens, UniProt P25103), sequence (P25103 whole entry): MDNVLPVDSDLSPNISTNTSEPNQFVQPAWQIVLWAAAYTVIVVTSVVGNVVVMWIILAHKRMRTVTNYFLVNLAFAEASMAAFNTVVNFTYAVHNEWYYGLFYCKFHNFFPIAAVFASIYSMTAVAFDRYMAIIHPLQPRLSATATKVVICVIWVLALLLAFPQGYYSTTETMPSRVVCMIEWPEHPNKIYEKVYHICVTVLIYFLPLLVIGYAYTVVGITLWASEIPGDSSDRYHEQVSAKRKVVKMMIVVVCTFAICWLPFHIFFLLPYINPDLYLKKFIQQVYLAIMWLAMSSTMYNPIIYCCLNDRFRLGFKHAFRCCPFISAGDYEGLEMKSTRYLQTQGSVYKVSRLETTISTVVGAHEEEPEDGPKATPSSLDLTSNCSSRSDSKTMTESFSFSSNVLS
Substance-P receptor (Rattus norvegicus, UniProt P14600), sequence (P14600 whole entry): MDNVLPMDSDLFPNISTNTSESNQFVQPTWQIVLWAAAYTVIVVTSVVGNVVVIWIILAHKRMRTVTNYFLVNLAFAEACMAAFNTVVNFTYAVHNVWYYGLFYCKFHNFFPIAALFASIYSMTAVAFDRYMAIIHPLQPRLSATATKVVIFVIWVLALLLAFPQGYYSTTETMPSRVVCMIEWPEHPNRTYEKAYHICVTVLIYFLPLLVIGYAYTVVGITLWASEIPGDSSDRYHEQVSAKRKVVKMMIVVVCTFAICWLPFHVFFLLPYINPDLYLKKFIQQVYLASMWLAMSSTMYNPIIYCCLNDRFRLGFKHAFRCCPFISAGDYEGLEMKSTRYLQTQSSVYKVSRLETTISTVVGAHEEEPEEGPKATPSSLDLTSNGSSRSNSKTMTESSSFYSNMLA

| SMILES | solubility [1] | Kb [7] | Kb [8] | Kb [9] | pIC50 [10] | pIC50 [11] | pIC50 [12] | pIC50 [13] | pIC50 [2] | Increase [3] | Increase [4] | pIC50 [5] | IC50 [6] | Increase [14] | pIC50 [15] |
| --- | --- | --- | --- | --- | --- | --- | --- | --- | --- | --- | --- | --- | --- | --- | --- |
| CN(Cc1ccccc1)C(=O)[C@H](Cc1ccccc1)NC(=O)[C@@H](Cc1c[nH]c2ccccc12)NC(=O)C[C@@H]1NC(=O)[C@@H]2C3CCC(CC3)N2C1=O | < 0.01 mg/mL | 1.58 µM | 2 µM | – | – | – | – | – | 7.19 | 74% | 66% | 7.19 | Not Active | – | – |
| CN(Cc1ccccc1)C(=O)[C@H](Cc1ccccc1)NC(=O)[C@@H](Cc1cn(C(=O)OCc2ccccc2)c2ccccc12)NC(=O)C[C@@H]1NC(=O)[C@@H]2C3CCC(CC3)N2C1=O | < 0.01 mg/mL | 1.58 µM | 1.26 µM | 0.158 µM | – | – | – | – | – | – | – | – | – | – | – |
| CN(Cc1ccccc1)C(=O)[C@H](Cc1ccccc1)NC(=O)[C@@H](Cc1cn(C(=O)OCCCCCCN)c2ccccc12)NC(=O)C[C@@H]1NC(=O)[C@@H]2C3CCC(CC3)N2C1=O | 40 mg/mL (≈ 48.1 mM) | 10 µM | 10 µM | 0.0398 µM | 6.61 | 7.47 | 7.34 | 5.50 | – | 62% | – | – | – | 40% | 4.89 |
| CN(Cc1ccccc1)C(=O)[C@H](Cc1ccccc1)NC(=O)[C@@H](Cc1cn(C(=O)CCCCCCN)c2ccccc12)NC(=O)C[C@@H]1NC(=O)[C@@H]2C3CCC(CC3)N2C1=O | 43 mg/mL (≈ 52.7 mM) | 2 µM | 20 µM | – | 6.73 | – | 7.35 | – | – | 62% | – | – | – | 54% | 4.89 |

More lines, main results first:

| solubility [1] | Kb [7] | Kb [8] | Kb [9] | pIC50 [10] | pIC50 [11] | pIC50 [12] | pIC50 [13] | SMILES | pIC50 [2] | Increase [3] | Increase [4] | pIC50 [5] | IC50 [6] | Increase [14] | pIC50 [15] |
| --- | --- | --- | --- | --- | --- | --- | --- | --- | --- | --- | --- | --- | --- | --- | --- |
| < 0.01 mg/mL | 0.158 µM | 15.8 µM | 0.1 µM | – | – | – | – | COC(=O)n1cc(C[C@@H](NC(=O)C[C@@H]2NC(=O)[C@@H]3C4CCC(CC4)N3C2=O)C(=O)N[C@@H](Cc2ccccc2)C(=O)N(C)Cc2ccccc2)c2ccccc21 | – | – | – | – | – | – | – |
| 45 mg/mL (≈ 57 mM) | 12.6 µM | 15.8 µM | 0.126 µM | 6.41 | 7.07 | 6.89 | 4.84 | CN(Cc1ccccc1)C(=O)[C@H](Cc1ccccc1)NC(=O)[C@@H](Cc1cn(C(=O)CCC(=O)O)c2ccccc12)NC(=O)C[C@@H]1NC(=O)[C@@H]2C3CCC(CC3)N2C1=O | – | 53% | – | – | – | 42% | – |
| < 0.01 mg/mL | 1.26 µM | 12.6 µM | 0.126 µM | – | – | – | – | CN(Cc1ccccc1)C(=O)[C@H](Cc1ccccc1)NC(=O)[C@@H](Cc1cn(C(=O)OC(C)(C)C)c2ccccc12)NC(=O)C[C@@H]1NC(=O)[C@@H]2C3CCC(CC3)N2C1=O | – | – | – | – | – | – | – |
